Key:
Format in all cases: cell-based
hERG (KCNH2) [1] = molecular target: T1, hERG (KCNH2) (Homo sapiens, UniProt Q12809); test: Inhibition of human ERG expressed in HEK293 cells at 10 uM by automated patch clamp method relative to control; conditions: HEK293 cells that express hERG
hERG (KCNH2) [2] = molecular target: T1, hERG (KCNH2); test: Inhibition of human ERG expressed in HEK293 cells at 1 uM by automated patch clamp method relative to control; conditions: HEK293 cells that express hERG
How it was run: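 Automated whole-cell patch clamp in HEK-293 cells stably transfected with hERG (Kv11.1) cDNA. Increasing concentrations (1 and 10 μM) applied, two cells each. Current amplitude inhibition expressed as %, means ± SEM. 10 μM amitriptyline used as reference blocker.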

[3] = molecular target: T2, Kir3.1/Kir3.4 (Homo sapiens) (UniProt P48549+P48544); test: Inhibition of GIRK-1/4 channel (unknown origin) expressed in HEK293 cells at 1 uM by automated patch clamp method relative to control
How it was run: (§1)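 HEK-293 cells stably expressing GIRK1/4 (Kir3.1/3.4) K+ channels; whole-cell currents recorded by automated patch clamp. Compounds screened at 1 and 10 μM, two or three cells per condition. Current values corrected using the current measured in K+-free external solution as baseline. Inhibition expressed as % of GIRK current; mean ± SEM, n = 2–3.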

Kir3.1/Kir3.4 = molecular target: T3, Kir3.1/Kir3.4 (Homo sapiens, UniProt P48544+P48549); test: (§2) Inhibition of GIRK-1/4 channel (unknown origin) expressed in HEK293 cells by automated patch clamp method
T3 sequence (P48549 whole entry): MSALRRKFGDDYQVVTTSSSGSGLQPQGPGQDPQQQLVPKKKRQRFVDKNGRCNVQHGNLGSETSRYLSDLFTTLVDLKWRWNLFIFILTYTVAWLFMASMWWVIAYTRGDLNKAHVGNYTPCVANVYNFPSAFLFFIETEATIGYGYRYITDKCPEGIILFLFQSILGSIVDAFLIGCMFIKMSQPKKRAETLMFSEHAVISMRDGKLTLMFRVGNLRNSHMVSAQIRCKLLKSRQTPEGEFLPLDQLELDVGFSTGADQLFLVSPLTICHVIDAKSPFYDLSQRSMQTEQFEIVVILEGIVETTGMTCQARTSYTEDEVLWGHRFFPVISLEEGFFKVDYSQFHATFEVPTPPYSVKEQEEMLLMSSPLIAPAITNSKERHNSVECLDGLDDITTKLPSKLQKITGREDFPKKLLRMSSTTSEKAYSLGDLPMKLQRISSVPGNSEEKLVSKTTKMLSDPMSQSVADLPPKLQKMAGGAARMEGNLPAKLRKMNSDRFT
T3 sequence (P48544 whole entry): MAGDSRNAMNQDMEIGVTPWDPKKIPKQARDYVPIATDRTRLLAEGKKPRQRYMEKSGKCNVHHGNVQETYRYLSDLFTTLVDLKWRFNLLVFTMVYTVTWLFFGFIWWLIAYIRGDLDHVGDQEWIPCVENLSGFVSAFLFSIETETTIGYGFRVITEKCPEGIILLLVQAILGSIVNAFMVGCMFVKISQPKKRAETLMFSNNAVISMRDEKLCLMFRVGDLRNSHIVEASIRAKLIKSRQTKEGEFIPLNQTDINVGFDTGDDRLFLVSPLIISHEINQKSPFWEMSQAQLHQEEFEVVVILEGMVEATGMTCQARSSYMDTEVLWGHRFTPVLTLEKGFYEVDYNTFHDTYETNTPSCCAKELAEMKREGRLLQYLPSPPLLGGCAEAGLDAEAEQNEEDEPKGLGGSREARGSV
How it was run: (§3)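 Whole-cell currents by automated patch clamp in HEK-293 cells stably expressing GIRK1/4 (Kir3.1/3.4). Screening at 1 and 10 μM on two or three cells. Concentration-response at four concentrations (0.3, 1, 3, 10 μM) on five or six cells, used for IC50. Currents corrected to the K+-free external solution as baseline. Means ± SEM.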

[4] = molecular target: T2, Kir3.1/Kir3.4 (Homo sapiens); test: as §2; how it was run: as §3
[5] = molecular target: T2, Kir3.1/Kir3.4 (Homo sapiens); test: Inhibition of GIRK-1/4 channel (unknown origin) expressed in HEK293 cells at 10 uM by automated patch clamp method relative to control; how it was run: as §1

T1 sequence (Q12809 whole entry): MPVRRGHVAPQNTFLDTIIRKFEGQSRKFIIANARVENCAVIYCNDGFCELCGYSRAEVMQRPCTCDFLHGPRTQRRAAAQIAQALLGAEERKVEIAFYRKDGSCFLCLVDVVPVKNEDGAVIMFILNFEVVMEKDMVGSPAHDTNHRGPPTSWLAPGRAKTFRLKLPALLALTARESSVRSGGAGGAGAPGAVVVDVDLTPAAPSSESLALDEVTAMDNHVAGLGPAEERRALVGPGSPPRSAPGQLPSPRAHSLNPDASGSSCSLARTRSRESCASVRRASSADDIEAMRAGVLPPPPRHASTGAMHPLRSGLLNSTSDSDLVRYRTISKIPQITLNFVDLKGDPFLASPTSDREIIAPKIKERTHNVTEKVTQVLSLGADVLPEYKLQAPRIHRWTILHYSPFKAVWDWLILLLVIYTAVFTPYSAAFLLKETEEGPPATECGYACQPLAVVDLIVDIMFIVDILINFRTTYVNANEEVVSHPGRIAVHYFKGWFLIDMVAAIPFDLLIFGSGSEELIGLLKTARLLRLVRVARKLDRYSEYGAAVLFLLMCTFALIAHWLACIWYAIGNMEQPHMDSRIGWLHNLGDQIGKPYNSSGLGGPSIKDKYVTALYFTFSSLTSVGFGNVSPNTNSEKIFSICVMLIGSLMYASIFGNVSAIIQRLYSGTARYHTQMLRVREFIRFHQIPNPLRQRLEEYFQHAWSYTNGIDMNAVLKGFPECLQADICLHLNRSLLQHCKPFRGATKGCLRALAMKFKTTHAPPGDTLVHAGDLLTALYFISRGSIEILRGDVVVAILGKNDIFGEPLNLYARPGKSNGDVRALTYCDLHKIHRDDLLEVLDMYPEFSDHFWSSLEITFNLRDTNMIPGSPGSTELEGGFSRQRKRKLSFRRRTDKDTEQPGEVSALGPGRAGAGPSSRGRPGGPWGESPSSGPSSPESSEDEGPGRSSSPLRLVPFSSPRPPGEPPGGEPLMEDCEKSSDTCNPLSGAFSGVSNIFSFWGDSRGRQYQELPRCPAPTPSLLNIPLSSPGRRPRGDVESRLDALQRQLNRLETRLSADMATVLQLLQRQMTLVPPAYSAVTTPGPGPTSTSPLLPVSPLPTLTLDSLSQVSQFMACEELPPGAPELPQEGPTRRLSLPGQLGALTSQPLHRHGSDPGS

Structure (SMILES): C/C=C(\C)C(=O)O[C@H]1/C(C)=C/[C@H]2[C@@H](OC(=O)c3ccccc3)[C@@H](C)C[C@]2(O)[C@@H](OC(C)=O)[C@@H](C)/C=C/C(C)(C)[C@H](OC(C)=O)[C@H]1OC(C)=O
- inhibition at 10 µM (hERG (KCNH2) [1]): 24.4%
- inhibition at 1 µM (hERG (KCNH2) [2]): 6.5%
- inhibition [3]: 38.5%
- IC50 (Kir3.1/Kir3.4): 1600 nM
- inhibition [4]: Dose-dependent effect
- inhibition [5]: 85%

Structure (SMILES): C/C=C(/C)C(=O)O[C@H]1C(C)=C[C@@]23C(=O)[C@@H](C=C(C)[C@@H](O)[C@]12O)[C@H]1[C@@H](C[C@H]3C)C1(C)C
- inhibition at 10 µM (hERG (KCNH2) [1]): 7.9%
- inhibition at 1 µM (hERG (KCNH2) [2]): 1.8%
- inhibition [3]: 23.8%
- IC50 (Kir3.1/Kir3.4): 12100 nM
- inhibition [4]: Dose-dependent effect
- inhibition [5]: 52.3%

Structure (SMILES): CCCNCC(O)COc1ccccc1C(=O)CCc1ccccc1 (stereo unspecified)
- inhibition [3]: 60.6 to 94.2%

Structure (SMILES): C/C=C(\C)C(=O)O[C@@H]1C[C@@H](OC(C)=O)C(C)(C)/C=C/[C@H](C)[C@H](OC(C)=O)[C@@]2(O)C[C@H](C)[C@H](OC(=O)c3ccccc3)[C@@H]2/C=C/1C
- inhibition at 10 µM (hERG (KCNH2) [1]): 24.9%
- inhibition at 1 µM (hERG (KCNH2) [2]): 10.8%
- inhibition [3]: 35.5%
- IC50 (Kir3.1/Kir3.4): 1310 nM
- inhibition [4]: Dose-dependent effect
- inhibition [5]: 88.7%

Structure (SMILES): CC(=O)O[C@H]1[C@@H](C)/C=C/C(C)(C)[C@H](O)[C@@H](O)[C@@H](O)/C(C)=C/[C@H]2[C@@H](OC(=O)c3ccccc3)[C@@H](C)C[C@@]21O
- inhibition [3]: 15.7%
- inhibition [5]: 25.7%

Structure (SMILES): CC(=O)O[C@@H]1[C@@H](O)[C@@H](OC(C)=O)/C(C)=C/[C@H]2[C@@H](OC(=O)c3ccccc3)[C@@H](C)C[C@]2(O)[C@@H](OC(C)=O)[C@@H](C)/C=C/C1(C)C
- inhibition [3]: 16%
- inhibition [5]: 26.8%

Structure (SMILES): C=C1CC[C@@H](OC(=O)/C=C/c2ccccc2)C(C)(C)/C=C/[C@H](C)C(=O)[C@@]2(O)C[C@H](C)[C@H](OC(=O)/C=C/c3ccccc3)[C@@H]2[C@H]1OC(C)=O
- inhibition [3]: 22.2%
- inhibition [5]: 23.7%

Structure (SMILES): CC(=O)O[C@H]1/C(C)=C/[C@H]2[C@@H](OC(=O)c3ccccc3)[C@@H](C)C[C@]2(O)[C@@H](OC(C)=O)[C@@H](C)/C=C/C(C)(C)[C@H](O)[C@H]1O
- inhibition [3]: 11.2%
- inhibition [5]: 23.5%

Structure (SMILES): C/C=C(\C)C(=O)O[C@H]1[C@@H](C)/C=C/C(C)(C)[C@H](OC(C)=O)[C@@H](OC(C)=O)[C@@H](O)/C(C)=C/[C@H]2[C@@H](OC(=O)c3ccccc3)[C@@H](C)C[C@@]21O
- inhibition [3]: 15.3%
- inhibition [5]: 60.8%

Structure (SMILES): CC(=O)O[C@@H]1[C@@H](OC(C)=O)C(C)(C)/C=C/[C@H](C)[C@H](O)[C@@]2(OC(C)=O)C[C@H](C)[C@H](OC(=O)c3ccccc3)[C@@H]2/C=C(\C)[C@@H]1OC(C)=O
- inhibition at 10 µM (hERG (KCNH2) [1]): 22.7%
- inhibition at 1 µM (hERG (KCNH2) [2]): 11.2%
- inhibition [3]: 27.2%
- IC50 (Kir3.1/Kir3.4): 3400 nM
- inhibition [4]: Dose-dependent effect
- inhibition [5]: 66%

Structure (SMILES): CC(=O)O[C@@H]1[C@@H](OC(C)=O)C(C)(C)/C=C/[C@H](C)[C@H](OC(C)=O)[C@@]2(O)C[C@H](C)[C@H](OC(=O)c3ccccc3)[C@@H]2/C=C(\C)[C@@H]1O
- inhibition [3]: 16.8%
- inhibition [5]: 66.6%

Structure (SMILES): C/C=C(/C)C(=O)OCC1(C)[C@H]2[C@@H]3C=C(COC(C)=O)[C@@H](O)[C@]4(O)[C@@H](OC(=O)/C(C)=C\C)C(C)=C[C@]4(C3=O)[C@H](C)C[C@H]21 (stereo partly specified)
- inhibition [3]: 16.4%
- inhibition [5]: 45.1%

Structure (SMILES): CC(=O)OCC(=O)O[C@@H]1[C@H]2[C@@H](OC(=O)c3ccccc3)[C@@H](C)C[C@]2(O)[C@@H](OC(C)=O)[C@]2(C)C[C@@]1(OC(C)=O)C[C@H]1C(=O)C(C)(C)C[C@@H]12
- inhibition [3]: 17.7%
- inhibition [5]: 28.6%

Structure (SMILES): C/C=C(/C)C(=O)OCC1(C)[C@H]2[C@@H]3C=C(C)[C@@H](O)[C@]4(O)[C@@H](OC(=O)/C(C)=C\C)C(C)=C[C@]4(C3=O)[C@H](C)C[C@H]21 (stereo partly specified)
- inhibition at 10 µM (hERG (KCNH2) [1]): 55.4%
- inhibition at 1 µM (hERG (KCNH2) [2]): 11.2%
- inhibition [3]: 43.9%
- IC50 (Kir3.1/Kir3.4): 1450 nM
- inhibition [4]: Dose-dependent effect
- inhibition [5]: 80.4%

Structure (SMILES): CC(=O)O[C@@H]1[C@@H](OC(C)=O)C(C)(C)/C=C/[C@H](C)[C@H](OC(C)=O)[C@@]2(O)C[C@H](C)[C@H](OC(=O)c3ccccc3)[C@@H]2/C=C(\C)[C@@H]1OC(C)=O
- inhibition at 10 µM (hERG (KCNH2) [1]): 24%
- inhibition at 1 µM (hERG (KCNH2) [2]): 13.2%
- inhibition [3]: 33.8%
- IC50 (Kir3.1/Kir3.4): 1690 nM
- inhibition [4]: Dose-dependent effect
- inhibition [5]: 83.4%

Structure (SMILES): CC(=O)O[C@@H]1C[C@@H](OC(C)=O)C(C)(C)/C=C/[C@H](C)[C@H](OC(C)=O)[C@@]2(O)C[C@H](C)[C@H](OC(=O)c3ccccc3)[C@@H]2/C=C/1C [EUPHORNIN]
- inhibition at 10 µM (hERG (KCNH2) [1]): 19%
- inhibition at 1 µM (hERG (KCNH2) [2]): 3.3%
- inhibition [3]: 31.1%
- IC50 (Kir3.1/Kir3.4): 2630 nM
- inhibition [4]: Dose-dependent effect
- inhibition [5]: 78.7%

Structure (SMILES): C/C=C(\C)C(=O)O[C@H]1/C(C)=C/[C@H]2[C@@H](OC(=O)c3ccccc3)[C@@H](C)C[C@]2(O)[C@@H](OC(=O)/C(C)=C/C)[C@@H](C)/C=C/C(C)(C)[C@H](OC(C)=O)[C@H]1OC(C)=O
- inhibition [3]: 23.5%
- inhibition [5]: 35.7%

— ChEMBL document CHEMBL4266051, “Diterpenoids from Euphorbia dulcis with Potassium Ion Channel Inhibitory Activity with Selective G Protein-Activated Inwardly Rectifying Ion Channel (GIRK) Blocking Effect” (J Nat Prod, 2018)
